Consider one compound from ChEMBL document CHEMBL1126589, “Substituted 3-(phenylmethyl)-1H-indole-5-carboxamides and 1-(phenylmethyl)indole-6-carboxamides as potent, selective, orally active antagonists of the peptidoleukotrienes” (J Med Chem, 1993).

The term pKB denotes the KB on a negative log10 scale, so that one unit is a factor of ten. Low values mean a large KB, high ones a small KB. The Cmax is the highest concentration seen after dosing. The ED50 is the dose at which the effect has come halfway, by size or by number of responders. Read a high ED50 as weaker potency. One may read the bioavailability as dose-corrected exposure relative to a reference, in per cent. Broadly, the Ki is the equilibrium dissociation constant of an inhibitor or competing ligand from its target. Higher therefore signals a looser hold on the target.

A short description of data set [1]: Integrated area under the blood concentration vs time curve for the period 0-24 hr postdose of 5.0 mg/kg (normalized to a 1 mg/kg dose) GP. Also on record: dose 5 mg/kg, time < 24 hr. Particulars: guinea pig, in vivo. In kind it is ADME, organism-based. The method in brief:
(§1)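 Guinea pigs, fasted overnight and cannulated at least 20 h beforehand, given 5 mg/kg orally and intravenously (jugular cannula) in polyethylene glycol/phosphate buffered saline.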

Data set [2] in a line: ED50 ratio of LTD4 peroral administration / LTD4 intravenous administration. The format is functional. The method in brief: (§2)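 Conscious guinea pigs challenged with LTD4 ("dyspnea" model) after oral or intravenous dosing; percent protection from LTD4-induced dyspnea plotted against dose to derive ED50; po/iv ratio taken from the oral and intravenous ED50 values.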
The target in data set [3] is T1, Cysteinyl leukotriene receptor 1 (Cavia porcellus) (UniProt Q2NNR5).
T1 sequence (whole entry): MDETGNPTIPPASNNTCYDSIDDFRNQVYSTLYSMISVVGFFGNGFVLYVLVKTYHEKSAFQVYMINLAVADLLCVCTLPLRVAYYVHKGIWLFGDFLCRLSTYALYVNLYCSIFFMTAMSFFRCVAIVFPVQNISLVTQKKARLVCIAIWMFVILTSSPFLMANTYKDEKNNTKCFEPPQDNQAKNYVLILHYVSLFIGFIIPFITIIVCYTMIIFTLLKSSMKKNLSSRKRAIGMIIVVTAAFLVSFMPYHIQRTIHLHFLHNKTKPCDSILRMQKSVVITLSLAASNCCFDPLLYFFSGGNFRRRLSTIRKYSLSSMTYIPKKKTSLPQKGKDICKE
The data set can be described thus: Binding affinity against leukotriene receptor (LTE4) from guinea pig tracheal spirals. The format is tissue-based. The procedure, abridged: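 Functional antagonism in isolated guinea pig tracheal spirals contracted with LTE4 as agonist; KB derived from concentration-response curves, n = number of curves.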

In the next data set the test system is Rattus norvegicus. Nature of the data set: Integrated area under the blood concentration vs time curve for the period 0-24 hr postdose of 2.5 mg/kg (normalized to a 1 mg/kg dose) in rat. Also on record: dose 2.5 mg/kg, time < 24 hr. Conditions: in vivo. In kind it is ADME, organism-based. The method in brief:
(§3)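 Sprague-Dawley rats, fasted overnight, cannulated in carotid artery and/or jugular vein at least 20 h before dosing. Oral doses 1 or 2.5 mg/kg, iv 2.5 mg/kg via jugular cannula, in polyethylene glycol/phosphate buffered saline. Unchanged compound in whole blood measured by HPLC over 0–24 h; AUC by trapezoidal rule; values also normalized to 1.0 mg/kg.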

A short description of data set [4]: Maximum concentration in whole blood recorded in the period 0-24 hr postdose of 2.5 mg/kg in rat (normalized to a 1 mg/kg dose). Conditions: in vivo. In kind it is ADME, organism-based. The arrangement: dose 2.5 mg/kg. The procedure, abridged:
as §3

Data set [5] concerns Cavia porcellus. The data set can be described thus: Effective dose against LTD4-induced bronchoconstriction in guinea pig after peroral administration. The format is functional. Particulars: po. The procedure, abridged: as §2
A short description of data set [6]: Bioavailability was determined in GP. In kind it is ADME, organism-based, Cavia porcellus. Conditions: guinea pig, in vivo. The procedure, abridged: as §1
Data set [7] addresses T2, Cysteinyl leukotriene receptor 1 (Cavia porcellus, UniProt Q2NNR5).
T2 sequence (Q2NNR5 whole entry): T1 sequence (whole entry)
Nature of the data set: Binding affinity to the leukotriene receptor (LTD4) from guinea pig lung parenchymal membranes assayed using [3H]LTD4 as radioligand. In kind it is tissue-based, Lung parenchyma. The method in brief: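 Displacement of [3H]LTD4 from guinea pig lung parenchymal membranes; Ki is the mean of two experiments run in duplicate with separate batches, reported as pKi (-log Ki).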

Data set [8] can be described thus: Maximum concentration in whole blood recorded in the period 0-24 hr postdose of 5.0 mg/kg GP (normalized to a 1 mg/kg dose). In kind it is ADME, organism-based. The arrangement: dose 5 mg/kg. Conditions: guinea pig, in vivo. The procedure, abridged:
as §1

Data set [9] concerns Cavia porcellus. Nature of the data set: Effective dose against LTD4-induced bronchoconstriction in guinea pig after intravenous administration. The format is functional. The procedure, abridged: as §2
A short description of data set [10]: Bioavailability in rat. The format is ADME, organism-based. Particulars: in vivo. The method in brief:
as §3

Structures are written as SMILES.

With `CCC(CC)CNC(=O)c1ccc2c(c1)c(Cc1ccc(C(=O)NS(=O)(=O)c3ccccc3C)cc1OC)cn2CC`, the AUC amounted to 207 ng·h/mL in data set [1] and 4070 ng/h/mL in the data set on Rattus norvegicus. Also, in data set [2], the Ratio was found to be 81. This compound registered a negative logarithm of the KB (pKB) in data set [3] of 9.5. The Cmax in data set [4] turned out to be 540 ng/mL; in [8], 92 ng/mL. The ED50 in the data set on Cavia porcellus [5] came to 5.3 µmol/kg; with Cavia porcellus [9], 0.07 µmol/kg. Besides, the bioavailability in data set [6] turned out to be 5.1%; in [10], 28.1%. This compound also showed a Ki in data set [7] of 1 nM.
